This note sets out measurements from ChEMBL document CHEMBL4304743, “Discovery of ( E)- N1-(3-Fluorophenyl)- N3-(3-(2-(pyridin-2-yl)vinyl)-1 H-indazol-6-yl)malonamide (CHMFL-KIT-033) as a Novel c-KIT T670I Mutant Selective Kinase Inhibitor for Gastrointestinal Stromal Tumors (GISTs)” (J Med Chem, 2019).

As usually defined, the GI50 is the concentration giving 50% growth inhibition. The term pEC50 denotes the negative decadic logarithm of the EC50, by convention in mol/L. By MRT inf is commonly meant the average time that molecules of a dose stay in the body. For orientation: AUC(0-t) means the area under the concentration-time curve up to a stated or last time point. A high value points to high exposure. What is called Cmax is the peak of the concentration-time curve. By half-life is commonly meant the time in which the quantity being followed falls by half. A low value points to rapid decline.

Structures are written as SMILES. pEC50: −log10 of the molar value. Calls of active or inactive are those of the source. The calls are words filed in the database; no cut-off is given here.

Data set [1] deals with Mast/stem cell growth factor receptor Kit (Homo sapiens), P10721 [T670I]. Briefly: Inhibition of TEL fused c-KIT T670I mutant (unknown origin) transfected in mouse BAF3 cells assessed as growth inhibition after 72 hrs by CCK8 assay. Type of data set: cell-based. The method, boiled down:
(§1)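 Tel-c-KIT-transformed BaF3 lines (IL-3 independent) kept in RPMI 1640 with 10% FBS, 2% L-glutamine and pen/strep. Cells at 1.5 to 5 × 10^4 cells/mL mixed with graded compound and incubated 72 h at 37 °C, 5% CO2. Viability by CCK-8 absorbance at 450 nm, normalized to DMSO. GI50 from dose–response fit.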
Background: Tetrazolium assays rely on reduction of a dye to a coloured formazan, in cell work by metabolically active cells.

Data set [2] in a line: Selectivity ratio, ratio of inhibition of wild type TEL fused c-KIT (unknown origin) transfected in mouse BAF3 cells assessed as growth inhibition to inhibition of TEL fused c-KIT T670I mutant (unknown origin) transfected in mouse BAF3 cells assessed as growth inhibition. Set-up: species or system Homo sapiens. The method, boiled down: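 IL-3 independent BaF3 cells stably expressing tel-c-KIT wt or tel-c-KIT T670I, grown in RPMI 1640 with 10% FBS, 2% L-glutamine, 37 °C, 5% CO2. Suspension cells at 1.5 to 5 × 10^4 cells/mL mixed with serial compound dilutions and incubated 72 h. Viability read by CCK-8 absorbance at 450 nm, normalized to DMSO; GI50 from curve fit. Selectivity is wt GI50 over T670I GI50.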

Data set [3] concerns Mast/stem cell growth factor receptor Kit (Homo sapiens), P10721 [V559G]. In words: Inhibition of TEL fused c-KIT V559G mutant (unknown origin) transfected in mouse BAF3 cells assessed as growth inhibition after 72 hrs by CCK8 assay. In kind it is cell-based. The gist of the method: as §1
Mast/stem cell growth factor receptor Kit (Homo sapiens), P10721 [V559G], sequence (P10721 whole entry V559G, the tested form may be a part): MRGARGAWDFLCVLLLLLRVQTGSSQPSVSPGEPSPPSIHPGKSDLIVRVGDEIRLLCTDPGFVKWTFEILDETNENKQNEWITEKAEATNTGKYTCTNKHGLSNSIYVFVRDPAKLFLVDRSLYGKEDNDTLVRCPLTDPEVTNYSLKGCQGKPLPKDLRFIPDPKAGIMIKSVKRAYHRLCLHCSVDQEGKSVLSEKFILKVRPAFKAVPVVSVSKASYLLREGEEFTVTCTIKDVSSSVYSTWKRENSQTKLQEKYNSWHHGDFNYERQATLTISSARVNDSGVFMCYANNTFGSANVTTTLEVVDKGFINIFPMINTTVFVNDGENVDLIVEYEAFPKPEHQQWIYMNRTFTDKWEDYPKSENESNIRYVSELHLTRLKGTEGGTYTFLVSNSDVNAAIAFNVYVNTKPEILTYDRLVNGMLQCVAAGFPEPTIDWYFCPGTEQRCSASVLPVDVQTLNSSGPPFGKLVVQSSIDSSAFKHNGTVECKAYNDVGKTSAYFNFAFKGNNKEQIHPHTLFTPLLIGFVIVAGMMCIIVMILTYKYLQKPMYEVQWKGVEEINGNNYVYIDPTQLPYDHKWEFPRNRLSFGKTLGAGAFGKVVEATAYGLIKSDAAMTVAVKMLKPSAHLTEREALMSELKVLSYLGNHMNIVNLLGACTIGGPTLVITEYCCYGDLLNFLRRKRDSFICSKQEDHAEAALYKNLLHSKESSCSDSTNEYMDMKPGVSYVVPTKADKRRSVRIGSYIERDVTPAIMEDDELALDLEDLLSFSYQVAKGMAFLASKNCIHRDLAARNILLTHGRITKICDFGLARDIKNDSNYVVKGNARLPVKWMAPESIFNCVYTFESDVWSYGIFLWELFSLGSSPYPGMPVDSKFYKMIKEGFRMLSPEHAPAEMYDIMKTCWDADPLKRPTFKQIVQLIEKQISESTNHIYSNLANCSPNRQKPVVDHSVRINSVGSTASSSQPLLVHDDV
Data set [4] has as its system Mast/stem cell growth factor receptor Kit (Homo sapiens), P10721 [V559D,V654A]. Briefly: Inhibition of TEL fused c-KIT V654A/V559D double mutant (unknown origin) transfected in mouse BAF3 cells assessed as growth inhibition after 72 hrs by CCK8 assay. In kind it is cell-based. The gist of the method:
as §1

Data set [5] addresses Mast/stem cell growth factor receptor Kit (Homo sapiens, UniProt P10721). Briefly: Inhibition of TEL fused wild type c-KIT (unknown origin) transfected in mouse BaF3 cells assessed as reduction in phosphorylation at Y823 residue after 2 hrs by Western blot analysis. In kind it is cell-based. Background: In western blotting, separated proteins are transferred to a membrane and probed.

In data set [6] the target is Mast/stem cell growth factor receptor Kit (Homo sapiens, UniProt P10721, T670I). In words: Inhibition of TEL fused wild type c-KIT T670I mutant (unknown origin) transfected in mouse BaF3 cells assessed as reduction in phosphorylation at Y719 residue after 2 hrs by Western blot analysis. In kind it is cell-based.
Mast/stem cell growth factor receptor Kit (Homo sapiens, UniProt P10721, T670I), sequence (P10721 26-976 T670I limits assumed): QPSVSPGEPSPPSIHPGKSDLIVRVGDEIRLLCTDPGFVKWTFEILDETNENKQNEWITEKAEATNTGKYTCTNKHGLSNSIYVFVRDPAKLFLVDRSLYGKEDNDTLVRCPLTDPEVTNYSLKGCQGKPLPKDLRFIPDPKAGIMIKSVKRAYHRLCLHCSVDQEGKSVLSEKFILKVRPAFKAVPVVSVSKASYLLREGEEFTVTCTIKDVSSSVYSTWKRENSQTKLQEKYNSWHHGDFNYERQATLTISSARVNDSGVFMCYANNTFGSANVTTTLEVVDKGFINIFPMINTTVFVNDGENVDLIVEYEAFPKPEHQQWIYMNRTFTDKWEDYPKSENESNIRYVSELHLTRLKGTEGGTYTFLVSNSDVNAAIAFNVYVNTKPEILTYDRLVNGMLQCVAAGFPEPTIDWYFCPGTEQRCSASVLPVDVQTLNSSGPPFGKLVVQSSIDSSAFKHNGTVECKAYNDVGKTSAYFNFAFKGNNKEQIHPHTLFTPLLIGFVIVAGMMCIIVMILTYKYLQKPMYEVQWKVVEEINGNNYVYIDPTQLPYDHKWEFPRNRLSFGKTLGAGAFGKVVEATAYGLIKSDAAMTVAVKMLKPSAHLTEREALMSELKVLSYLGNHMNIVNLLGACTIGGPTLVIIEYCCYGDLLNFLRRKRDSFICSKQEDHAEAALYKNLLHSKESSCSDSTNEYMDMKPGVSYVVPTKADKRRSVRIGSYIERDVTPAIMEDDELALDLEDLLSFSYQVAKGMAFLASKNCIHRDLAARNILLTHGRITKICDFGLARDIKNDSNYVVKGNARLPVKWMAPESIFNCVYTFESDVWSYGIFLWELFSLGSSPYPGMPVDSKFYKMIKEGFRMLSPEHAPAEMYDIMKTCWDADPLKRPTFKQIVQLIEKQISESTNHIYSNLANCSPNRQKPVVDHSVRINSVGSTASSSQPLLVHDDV
For data set [7], the system named is GISTT1. Briefly: Antiproliferative activity against human GISTT1 cells harboring c-KIT 560 to 578 deletion mutant incubated for 72 hrs by CCK8 assay. In kind it is functional. The conditions noted are these: GISTT1, 72 h. The gist of the method:
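Adherent GIST cells seeded at 1.5-5 × 10^4 cells/mL and left overnight at 37 °C, 5% CO2. Medium then replaced with medium holding serial compound dilutions; 72 h incubation. Viability by CCK-8, absorbance at 450 nm, normalized to DMSO control; GI50 from dose-response fit.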

For data set [8], the system named is Mast/stem cell growth factor receptor Kit (Homo sapiens), P10721 [UNDEFINED MUTATION]. Briefly: Inhibition of c-KIT 560 to 578 deletion/T670I double mutant in human GIST5R cells assessed as reduction in AKT phosphorylation at S473 residue at 0.1 uM to 3 uM after 1 hr by Western blot analysis. Type of data set: cell-based. The gist of the method:
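Serial compound dilutions applied for 1 h to GIST-T1, GIST-T1-T670I (CRISPR/Cas9 T670I knock-in, clone confirmed by Sanger sequencing) or GIST-5R cells in DMEM with 10% FBS. Cells then lysed and phospho-proteins detected by standard Western blotting.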

The nature of data set [9]: MRT (0 to infinity) in Sprague-Dawley rat at 1 mg/kg, iv measured after 2 to 720 mins by LC-tandem mass spectrometry analysis. Type of data set: ADME, organism-based. The conditions noted are these: in vivo. The gist of the method:
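Male Sprague–Dawley rats (190-210 g), fasted 12 h, given 1 mg/kg i.v. or 10 mg/kg p.o. in DMSO/5% glucose water (1:9). Blood sampled at 2–720 min (i.v.) or 5–720 min (p.o.). Plasma proteins precipitated with methanol using caffeine internal standard, then LC-MS/MS. Noncompartmental analysis; F = AUC0-∞ ratio corrected for dose; triplicate ±SD.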

A short description of data set [10]: AUC (0 to t) in Sprague-Dawley rat at 10 mg/kg, po measured after 5 to 720 mins by LC-tandem mass spectrometry analysis. Type of data set: ADME, organism-based. The conditions noted are these: in vivo. The gist of the method: (§2)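 Male Sprague-Dawley rats (190-210 g), fasted 12 h, randomized into two groups: 1 mg/kg i.v. or 10 mg/kg p.o., both formulated in 10% DMSO/90% of 5% glucose water. Blood sampled at 2-720 min (i.v.) or 5-720 min (p.o.). Plasma protein-precipitated with methanol, caffeine internal standard, LC-MS/MS. Noncompartmental analysis; triplicate, ±SD.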

The nature of data set [11]: Apparent clearance in Sprague-Dawley rat at 10 mg/kg, po measured after 5 to 720 mins by LC-tandem mass spectrometry analysis. Type of data set: ADME, organism-based. The conditions noted are these: in vivo, read-out: CL(app) (converted). The method, boiled down:
as §2

Data set [12] in a line: Apparent volume of distribution in mouse at 1 mg/kg, iv measured after 2 to 720 mins by LC-tandem mass spectrometry analysis. The conditions noted are these: in vivo, read-out: Vz. In kind it is ADME, organism-based. The gist of the method: (§3)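 Mice dosed 1 mg/kg i.v. or 10 mg/kg p.o.; plasma drug levels by LC-MS/MS, parameters by noncompartmental analysis; values not from triplicate testing.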

Data set [13] is described as follows: Cmax in mouse at 1 mg/kg, iv measured after 2 to 720 mins by LC-tandem mass spectrometry analysis. The conditions noted are these: in vivo. Type of data set: ADME, organism-based. Set-up: dose 1 mg/kg, route intravenous. The gist of the method:
as §3

The nature of data set [14]: Half-life in mouse at 10 mg/kg, po measured after 5 to 720 mins by LC-tandem mass spectrometry analysis. In kind it is ADME, organism-based. The conditions noted are these: in vivo. The gist of the method: as §3
Data set [15] is described as follows: Cmax in mouse at 10 mg/kg, po measured after 5 to 720 mins by LC-tandem mass spectrometry analysis. Type of data set: ADME, organism-based. The arrangement: dose 10 mg/kg, route oral. The conditions noted are these: in vivo. The method, boiled down:
as §3

Data set [16] has as its system Mus musculus. Briefly: Inhibition of c-KIT phosphorylation at Y719 residue in tumor of human GIST5R cells xenografted in nude mouse at 100 mg/kg, po administered as single dose and measured at 2 hrs. In kind it is functional, organism-based. The gist of the method: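 Female nu/nu mice bearing subcutaneous GIST-5R xenografts (cells in Matrigel, right flank) given one oral gavage dose of 100 mg/kg in HKI suspension (0.5% methocellulose/0.4% Tween80 in ddH2O). Tumors collected over a 2 h time course; p-c-KIT, p-ERK and p-AKT assessed by Western blot; plasma drug levels monitored in parallel.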

Data set [17] deals with Mus musculus. In words: Inhibition of ERK phosphorylation at T202/Y204 residue in tumor of human GIST5R cells xenografted in nude mouse at 100 mg/kg, po administered as single dose and measured at 2 hrs. In kind it is functional, organism-based. The method, boiled down: (§4)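 Female nu/nu mice bearing subcutaneous GIST-5R tumors (cells in Matrigel, right flank) given one oral dose of 100 mg/kg in 0.5% methylcellulose/0.4% Tween80. Tumors collected over a 2 h time course. p-c-KIT, p-ERK and p-AKT measured alongside plasma drug levels.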
A general note: Xenograft models place foreign cells or tissue in a host animal.

In data set [18] the test system is Mus musculus. Briefly: Inhibition of AKT phosphorylation at […] residue in tumor of human GIST5R cells xenografted in nude mouse at 100 mg/kg, po administered as single dose and measured at 2 hrs. In kind it is functional, organism-based. The gist of the method: as §4

Mast/stem cell growth factor receptor Kit (Homo sapiens, UniProt P10721), sequence (P10721 whole entry, the tested form may be a part): as the sequence (P10721 whole entry V559G, the tested form may be a part) above, with G559V counted along it
Mast/stem cell growth factor receptor Kit (Homo sapiens), P10721 [UNDEFINED MUTATION], sequence (P10721 whole entry, looked up, stated change not applied): as the sequence (P10721 whole entry V559G, the tested form may be a part) above, with G559V counted along it
Mast/stem cell growth factor receptor Kit (Homo sapiens), P10721 [V559D,V654A], sequence (P10721 whole entry V559D/V654A, the tested form may be a part): as the sequence (P10721 whole entry V559G, the tested form may be a part) above, with G559D, V654A counted along it
Mast/stem cell growth factor receptor Kit (Homo sapiens), P10721 [T670I], sequence (P10721 whole entry T670I, the tested form may be a part): as the sequence (P10721 whole entry V559G, the tested form may be a part) above, with G559V, T670I counted along it

As to `O=C(CC(=O)Nc1ccc2c(/C=C/c3ccccn3)n[nH]c2c1)Nc1cccc(F)c1`, the GI50 in data set [1] came out at 44 nM; in data set [3], 26 nM; in [4] it was 265 nM; in data set [7], 52 nM. Also, the RatioGI50 in [2] worked out at 26. The values for the pEC50 in data set [5] and in data set [6] were under 6.00 and 6.12, respectively. The inhibition entry in data set [8], in [16], in data set [17] and in data set [18] was “Active” each time. In [9], the MRT inf was 6.4 h. In data set [10], the AUC(0-t) was found to be 712 ng·h/mL. Moreover, the CL/F in data set [11] is 207 mL/min/kg. In data set [12], the Vd was 5.7 L/kg. The maximum concentration (Cmax) in data set [13] was 3020 ng/mL; in [15], 1120 ng/mL. Moreover, in [14], the half-life was 1.6 h.
